Experimental data published in ChEMBL document CHEMBL1649302, “New small-molecule inhibitor class targeting human immunodeficiency virus type 1 virion maturation” (Antimicrob Agents Chemother, 2009).
Calls of active or inactive are those of the source. No cut-off for these calls is given here.

How the values were obtained:
[1] = Therapeutic index, ratio of CC50 for human PBMC to EC50 for HIV1 91US005 infected in human PBMC; conditions: read-out: TI
Method in brief: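 TI was the mean PBMC CC50 divided by the mean EC50 from the 7-day PBMC reverse transcriptase assay.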

[2] = Therapeutic index, ratio of CC50 for human PBMC to EC50 for HIV1 98IN022 infected in human PBMC; conditions: read-out: TI
Method in brief: (§1)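 Frozen PHA-stimulated (1.5 μg/ml, 3 days) buffy-coat PBMCs pooled from three or four seronegative donors. Infected with a TCID50-based virus input per 10⁶ cells for 1 h at 37°C, then pelleted and resuspended in 10 ng/ml IL-2. Plated at 4 × 10⁵ cells/ml on compound dilutions for 7 days at 37°C. Supernatant RT measured by Quan-T-RT. TI is mean CC50 divided by mean EC50.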

[3] = Therapeutic index, ratio of CC50 for human MT2 cells to EC50 for HIV1 NL4-3 infected in human MT2 cells; assay type: cell-based; conditions: read-out: TI
Method in brief: (§2)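 TI was the mean CC50 (XTT, uninfected MT-2) divided by the mean EC50, determined for each cell line in each experiment.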

[4] = Therapeutic index, ratio of CC50 for human PBMC to EC50 for HIV1 92HT596 infected in human PBMC; conditions: read-out: TI; method in brief: as §1
[5] = Cytotoxicity against human MT2 cells after 6 days by XTT assay; assay type: cell-based
Method in brief: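 Uninfected cells were incubated with half-log compound dilutions for 6 days, then given XTT/PMS for 4 h and read at 450 nm. CC50 was the concentration reducing formazan to 50% of uninfected, compound-free cells. Values are means ± SD from 3–5 experiments or individual values.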

[6] = tested on: Human immunodeficiency virus 1; test: Antiviral activity HIV1 92BR017 infected in human PBMC after 7 days by scintillation counting; assay type: functional, organism-based; conditions: Human immunodeficiency virus 1, 92BR017, 168 h
Method in brief: (§3)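 PBMCs came from buffy coats pooled from 3–4 seronegative donors, were PHA-stimulated (1.5 μg/ml, 3 days) and frozen. Thawed cells were infected 1 h at 37°C with virus input set by TCID50, then pelleted and resuspended in IL-2 (10 ng/ml). They were plated at 4 × 10⁵ cells/ml onto compounds for 7 days at 37°C. Supernatant RT activity was measured by Quan-T-RT scintillation assay.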

[7] = Therapeutic index, ratio of CC50 for human PBMC to EC50 for HIV1 92HT594 infected in human PBMC; conditions: read-out: TI; method in brief: as §1
[8] = tested on: Human immunodeficiency virus 1; test: Antiviral activity against HIV1 92HT594 infected in human MT2 cells assessed as inhibition of viral p24 antigen production after 5 days; assay type: functional, organism-based; conditions: Human immunodeficiency virus 1, 92HT594, MT2, 120 h
Method in brief: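 PM1 cells (NL4-3, Ba-L) or MT-2 cells (92HT594, 92HT599) were infected at MOI 0.16 for 2 h and washed. They were plated at 1 × 10⁴ cells/well (2 × 10⁵/ml) onto half-log compound dilutions. Supernatant p24 was quantified by ELISA at day 5. EC50 was the concentration giving a 50% decrease versus infected, compound-free cells.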

[9] = tested on: Human immunodeficiency virus 1; test: Antiviral activity HIV1 92US660 infected in human PBMC after 7 days by scintillation counting; assay type: functional, organism-based; conditions: Human immunodeficiency virus 1, 92US660, 168 h
Method in brief: (§4)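 Fresh PBMCs from HIV/HBV-seronegative donors were PHA-stimulated (4 μg/ml, 48–72 h) and kept with IL-2 (20 U/ml), with at least two donors pooled. Cells were seeded at 5 × 10⁴/well and infected (final MOI ≅0.1) with nine compound concentrations in triplicate wells. After 7 days, reverse transcriptase activity was measured in cell-free supernatant.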

[10] = tested on: Human immunodeficiency virus 1; test: Antiviral activity HIV1 93TH074 infected in human PBMC after 7 days by scintillation counting; assay type: functional, organism-based; conditions: Human immunodeficiency virus 1, 93TH074, 168 h; method in brief: as §3
[11] = tested on: Human immunodeficiency virus 1; test: Antiviral activity HIV1 92TH026 infected in human PBMC after 7 days by scintillation counting; assay type: functional, organism-based; conditions: Human immunodeficiency virus 1, 92TH026, 168 h; method in brief: as §4
[12] = tested on: Human immunodeficiency virus 1; test: Selectivity ratio of EC50 for HIV1 harboring capsid I201V mutant protein infected in human HeLa cells to EC50 for wild type HIV1 infected in human HeLa cells; assay type: functional
Method in brief: (§5)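 MT-2 cells were infected for 2 h with wild-type NL4-3 or recombinant NL4-3 carrying CA I201V or SP1 A1V. They were then cocultured with HeLa CD4 LTR/beta-Gal indicator cells in serially diluted compound. Beta-gal reporter was read after 4 days. EC50s are means ± SD of 3–6 experiments. Fold change is mutant EC50 divided by wild-type EC50.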

[13] = Therapeutic index, ratio of CC50 for human PBMC to EC50 for HIV1 92BR030 infected in human PBMC; conditions: read-out: TI
Method in brief: (§6)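 PHA-stimulated (4 μg/ml, 48 to 72 h) PBMCs pooled from at least two seronegative donors, kept with 20 U/ml IL-2, plated at 5 × 10⁴ cells/well. Infected with clinical isolate (final MOI ≅0.1) alongside nine compound concentrations in triplicate wells, 7 days. Supernatant reverse transcriptase activity measured. TI is mean PBMC CC50 divided by mean EC50.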

[14] = Therapeutic index, ratio of CC50 for human PBMC to EC50 for HIV1 CMU06 infected in human PBMC; conditions: read-out: TI; method in brief: as §1
[15] = Therapeutic index, ratio of CC50 for human MT2 cells to EC50 for HIV1 92HT599 infected in human MT2 cells; assay type: cell-based; conditions: read-out: TI; method in brief: as §2
[16] = tested on: Human immunodeficiency virus 1; test: Antiviral activity against HIV1 harboring capsid I201V mutant protein assessed as inhibition of virion maturation-associated CA/SP1 processing; assay type: functional, organism-based
Method in brief: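 HEK 293 cells were transfected with pNL4-3 CAI201V, pNL4-3 or mock, with or without compound at various concentrations, and supernatants collected 72 h later. Supernatants were clarified at 200 × g, and virions pelleted through a 20% sucrose–PBS cushion (20,000 × g, 3 h, 4°C) and lysed. Proteins were run on 4–12% Bis-Tris/MOPS gels and immunoblotted with anti-p24 (1:1,000) to detect CA/SP1 p25 versus p24.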

[17] = tested on: Human immunodeficiency virus 1; test: Selectivity ratio of EC50 for HIV1 harboring spacer peptide A1V mutant protein infected in human HeLa cells to EC50 for wild type HIV1 infected in human HeLa cells; assay type: functional; method in brief: as §5
[18] = tested on: Human immunodeficiency virus 1; test: Antiviral activity against HIV1 RF infected in human CEM-SS cells assessed as protection against virus-induced cytopathogenicity after 6 days by XTT assay; assay type: functional, organism-based; conditions: Human immunodeficiency virus 1, RF, 144 h
Method in brief: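 Host cells were infected with NL4-3 or IIIB (MOI 0.08) or RF (MOI 0.025–0.819) and seeded at 2 × 10⁴/well onto half-log compound dilutions. After 6 days, XTT/PMS was added for 4 h and formazan was read at 450 nm. EC50 was the concentration giving 50% of the formazan of uninfected, compound-free cells.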

[19] = Therapeutic index, ratio of CC50 for human PBMC to EC50 for HIV1 ROJO infected in human PBMC; conditions: read-out: TI; method in brief: as §6
[20] = tested on: Human immunodeficiency virus 1; test: Antiviral activity HIV1 ROJO infected in human PBMC after 7 days by scintillation counting; assay type: functional, organism-based; conditions: Human immunodeficiency virus 1, ROJO, 168 h; method in brief: as §4
[21] = tested on: Human immunodeficiency virus 1; test: Antiviral activity HIV1 92US072 infected in human PBMC after 7 days by scintillation counting; assay type: functional, organism-based; conditions: Human immunodeficiency virus 1, 92US072, 168 h; method in brief: as §4

In the case of `CC(C)(C)c1ccc(C(Cn2cccc(C(F)(F)F)c2=O)NC2Cc3ccccc3C2)cc1` (stereo unspecified), the selectivity ratio [1] is reported as less than 1, the selectivity ratio [2] is reported as 13 and the selectivity ratio [3] is reported as 53. The selectivity ratio [4] was 53, the CC50 at 144 h [5] was 15000 nM and the EC50 [6] was 120 nM. It also gave a selectivity ratio [7] of 15, an EC50 [8] of 240 nM and an EC50 [9] of 12000 nM. For the same molecule, the EC50 [10] was 120 nM, the EC50 [11] was greater than 17000 nM and the “Ratio EC50” value [12] was greater than 49. It also gave a selectivity ratio [13] of less than 1, a selectivity ratio [14] of 14 and a selectivity ratio [15] of 90. For the same molecule, the inhibition [16] was “inactive”, the “Ratio EC50” value [17] was greater than 16 and the EC50 [18] was greater than 20000 nM. It also gave a selectivity ratio [19] of less than 1, an EC50 [20] greater than 17000 nM and an EC50 [21] of 5 nM.
